ChEMBL document CHEMBL2440064, “Synthesis and biological evaluation of 2-amino-5-aryl-3-benzylthiopyridine scaffold based potent c-Met inhibitors” (Bioorg Med Chem, 2013)
Values belong to the compound of their own block, whether it stands above or below them. Active and inactive are the calls of the source. The calls are words filed in the database; no cut-off is given here.

What was measured:
[1] = target: T1, Hepatocyte growth factor receptor (Homo sapiens, UniProt P08581); assay: Inhibition of c-Met (unknown origin) using poly (Glu, Tyr) 4:1 as substrate at 10 uM after 60 mins by ELISA
Summary of the method: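 ELISA on wells precoated with 20 µg/mL poly(Glu,Tyr)4:1. Purified kinase with 10 µmol/L ATP in 50 mM HEPES pH 7.4, 50 mM MgCl₂, 0.5 mM MnCl₂, 0.2 mM Na₃VO₄, 1 mM DTT; 1% DMSO vehicle. 60 min at 37°C. Phosphotyrosine detected with PY99 antibody, then HRP anti-mouse IgG and o-phenylenediamine/H₂O₂, A490. Inhibition = [1−(A490/A490 control)]×100%; IC50 from curves.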

SK-MEL-28 = assay: Antiproliferative activity against human SK-MEL-28 cells after 72 hrs; details: SK-MEL-28, 72 h
MKN-45 = assay: Antiproliferative activity against human MKN45 cells after 72 hrs; details: MKN-45, 72 h
[2] = Antiproliferative activity against human EBC1 cells after 72 hrs; details: EBC-1, 72 h
SNU-5 = assay: Antiproliferative activity against human SNU5 cells after 72 hrs; details: SNU-5, 72 h
NIH3T3 = assay: Antitumor activity against mouse NIH/3T3 cells expressing TPR/Met allografted in mouse assessed as tumor growth inhibition at 50 mg/kg, po qd administered for 2 weeks measured twice per week relative to vehicle-treated control; assay type: functional; details: NIH3T3, 336 h, read-out: TGI
Summary of the method: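 Tumor fragments (1 mm³) implanted s.c. in right flank of nude mice by trocar. Randomized at 100–150 mm³ tumor volume. Dosed orally 7 days/week for 2 weeks; vehicle controls. Calipers twice weekly; TV = length×width²/2. Inhibition = 100%×{1−[(T day14−T day0)/(C day14−C day0)]}. n = 6/group, Student's t-test.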

NCI-H441 = assay: Antiproliferative activity against human NCI-H441 cells after 72 hrs; details: NCI-H441, 72 h
MCF7 = assay: Antiproliferative activity against human MCF7 cells after 72 hrs; details: MCF7, 72 h
SK-OV-3 = assay: Antiproliferative activity against human SKOV3 cells after 72 hrs; details: SK-OV-3, 72 h
NCI-H661 = assay: Antiproliferative activity against human NCI-H661 cells after 72 hrs; details: NCI-H661, 72 h
MDA-MB-231 = assay: Antiproliferative activity against human MDA-MB-231 cells after 72 hrs; details: MDA-MB-231, 72 h
HCT-116 = assay: Antiproliferative activity against human HCT116 cells after 72 hrs; details: HCT-116, 72 h
[3] = target: T1, Hepatocyte growth factor receptor; assay: Inhibition of c-Met (unknown origin) using poly (Glu, Tyr) 4:1 as substrate after 60 mins by ELISA
[4] = target: T1, Hepatocyte growth factor receptor; assay: Inhibition of c-Met in gefitinib-resistant human HCC827 cells assessed as inhibition of AKT phosphorylation at 0.5 uM after 2 hrs by Western blotting analysis; assay type: cell-based
Summary of the method: (§1)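 Cells grown to exponential phase, treated with compound 2 h at 37°C, lysed in 1× SDS sample buffer, resolved on 10% SDS-PAGE and transferred to nitrocellulose for immunoblotting.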

[5] = target: T1, Hepatocyte growth factor receptor; assay: Inhibition of c-Met phosphorylation in gefitinib-resistant human HCC827 cells at 0.5 uM after 2 hrs by Western blotting analysis; assay type: cell-based; summary of the method: as §1
[6] = target: T1, Hepatocyte growth factor receptor; assay: Inhibition of c-Met in gefitinib-resistant human HCC827 cells assessed as inhibition of p44/42 phosphorylation at 0.5 uM after 2 hrs by Western blotting analysis; assay type: cell-based; summary of the method: as §1

T1 sequence (P08581 whole entry): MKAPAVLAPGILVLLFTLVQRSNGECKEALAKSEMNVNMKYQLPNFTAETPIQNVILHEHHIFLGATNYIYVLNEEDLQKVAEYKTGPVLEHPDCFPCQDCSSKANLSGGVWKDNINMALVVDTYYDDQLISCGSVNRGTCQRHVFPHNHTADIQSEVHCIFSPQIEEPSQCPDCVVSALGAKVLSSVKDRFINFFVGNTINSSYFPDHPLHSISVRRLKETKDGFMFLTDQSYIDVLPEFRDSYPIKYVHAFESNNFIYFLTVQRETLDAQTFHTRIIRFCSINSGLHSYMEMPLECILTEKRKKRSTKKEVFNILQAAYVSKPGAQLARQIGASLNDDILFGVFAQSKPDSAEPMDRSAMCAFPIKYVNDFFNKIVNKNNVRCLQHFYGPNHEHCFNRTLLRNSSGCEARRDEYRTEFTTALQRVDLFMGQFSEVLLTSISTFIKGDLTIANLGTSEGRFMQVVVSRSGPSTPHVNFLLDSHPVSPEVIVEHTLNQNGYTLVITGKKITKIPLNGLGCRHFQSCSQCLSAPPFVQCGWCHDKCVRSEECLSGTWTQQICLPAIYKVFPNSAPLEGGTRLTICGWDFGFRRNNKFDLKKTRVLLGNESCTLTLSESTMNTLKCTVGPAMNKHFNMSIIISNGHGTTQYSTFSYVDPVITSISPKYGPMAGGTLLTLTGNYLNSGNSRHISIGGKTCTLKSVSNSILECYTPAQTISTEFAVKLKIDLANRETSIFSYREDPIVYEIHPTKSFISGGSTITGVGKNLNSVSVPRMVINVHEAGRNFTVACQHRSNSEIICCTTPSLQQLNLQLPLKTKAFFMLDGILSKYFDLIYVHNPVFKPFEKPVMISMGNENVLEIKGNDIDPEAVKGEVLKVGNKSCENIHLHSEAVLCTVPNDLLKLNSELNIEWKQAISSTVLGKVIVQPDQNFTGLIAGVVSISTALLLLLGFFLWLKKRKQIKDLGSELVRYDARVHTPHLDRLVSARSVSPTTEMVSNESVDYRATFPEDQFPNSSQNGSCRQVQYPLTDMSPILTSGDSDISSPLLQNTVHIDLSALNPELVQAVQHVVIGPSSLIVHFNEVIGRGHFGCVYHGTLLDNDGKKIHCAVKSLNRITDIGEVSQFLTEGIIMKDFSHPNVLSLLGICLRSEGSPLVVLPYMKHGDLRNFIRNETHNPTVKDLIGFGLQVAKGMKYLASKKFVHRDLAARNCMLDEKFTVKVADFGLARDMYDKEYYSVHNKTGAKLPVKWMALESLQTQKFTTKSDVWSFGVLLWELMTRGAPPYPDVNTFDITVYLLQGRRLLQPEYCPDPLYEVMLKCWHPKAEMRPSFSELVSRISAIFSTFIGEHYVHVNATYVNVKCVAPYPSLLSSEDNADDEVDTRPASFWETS

Structure (SMILES): CC(NS(=O)(=O)c1cc(-c2cnn(C3CCNCC3)c2)cnc1N)c1c(Cl)ccc(F)c1Cl (configuration not stated)
- IC50 [1]: > 10 µM

Structure (SMILES): COc1cc2ncnc(Nc3ccc(F)c(Cl)c3)c2cc1OCCCN1CCOCC1
- inhibition [4]: inactive
- inhibition [5]: Active
- inhibition [6]: inactive

Continued, in another order:

- IC50 (SK-MEL-28): 11 µM
- IC50 (MKN-45): 0.013 µM
- IC50 (SNU-5): 0.016 µM
- IC50 (NCI-H441): 17.2 µM
- IC50 (MCF7): 9.58 µM
- IC50 (SK-OV-3): 12.8 µM
- IC50 (NCI-H661): 11.5 µM
- IC50 (MDA-MB-231): 10.8 µM
- IC50 (HCT-116): 14.8 µM
Structure (SMILES): C[C@@H](Oc1cc(-c2cnn(C3CCNCC3)c2)cnc1N)c1c(Cl)ccc(F)c1Cl [CRIZOTINIB]
- IC50 [2]: 0.023 µM
- inhibition in vivo at 50 mg/kg (NIH3T3): 82.4%

- IC50 [3]: 0.171 µM
Structure (SMILES): C[C@H](Sc1cc(-c2cnn(C3CCNCC3)c2)cnc1N)c1c(Cl)ccc(F)c1Cl

- IC50 [3]: 0.0164 µM
Structure (SMILES): CC(Sc1cc(-c2cnn(C3CCNCC3)c2)cnc1N)c1c(Cl)ccc(F)c1Cl (racemic)
